From ChEMBL document CHEMBL4376883, “Discovery and Optimization of Small Molecules Targeting the Protein-Protein Interaction of Heat Shock Protein 90 (Hsp90) and Cell Division Cycle 37 as Orally Active Inhibitors for the Treatment of Colorectal Cancer” (J Med Chem, 2020)

How the values were obtained:
[1] = target: Heat shock protein HSP 90-beta/Hsp90 co-chaperone Cdc37 (Homo sapiens) (UniProt P08238+Q16543); experiment: Inhibition of His-tagged HSP90/GST-tagged Cdc37 (unknown origin) protein-protein interaction at 100 uM measured after 1 hr by HTRF assay relative to control; format: protein-complex assay
How it was run: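 His-Hsp90 and GST-Cdc37 were premixed at a final 80 nM in PBS with 200 mM KF, pH 7.4. Compound was added and the mix incubated 1 h at 37 °C, then read by HTRF. Inhibition rate was taken at 100 μM compound.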

Heat shock protein HSP90 [2] = target: T1, Heat shock protein HSP90 (Homo sapiens, UniProt P07900+P08238); experiment: Binding affinity to recombinant […] biotinylated-HSP90 N-terminal domain (9 to 236 residues) (unknown origin) expressed in Escherichia coli BL21 (DE3) by biolayer interferometry
How it was run: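 Biotinylated Hsp90 (100 µg/mL) loaded onto streptavidin sensors prewetted 10 min in PBS with 0.05% BSA and 0.01% Tween 20. Analyte binding measured at 28 °C. Double reference subtraction applied; data fitted to a 1:1 model with K_D = K_off/K_on.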

[3] = Permeability of the compound at pH 7.4 by PAMPA; format: ADME; conditions: read-out: permeability
How it was run: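 Permeability coefficient (Pe) was measured at pH 7.4 by double-sink PAMPA.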

Heat shock protein HSP90 [4] = target: T1, Heat shock protein HSP90; experiment: Binding affinity to recombinant […] HSP90 N-terminal domain (9 to 236 residues) (unknown origin) expressed in Escherichia coli BL21 (DE3) assessed as change in melting temperature by SYPRO dye based thermal shift assay
How it was run: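 Hsp90 N-terminal domain (10 µM) mixed with compound at 200, 100, 50 or 10 µM in 1× PBS, pH 8.0, with 6× SYPRO Orange. Heated from room temperature to 99 °C at 1 °C/min; fluorescence read at 492 nm excitation and 610 nm emission.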

[5] = Distribution coefficient, log D of the compound at pH 7.4 by potentiometric titration method; format: physicochemical; conditions: octanol/water
How it was run: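 log D at pH 7.4 measured by potentiometric titration on a Gemini Profiler.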

Heat shock protein HSP90 [6] = target: T1, Heat shock protein HSP90; experiment: Inhibition of recombinant full-length HSP90 ATPase activity N-terminal domain (9 to 236 residues) (unknown origin) expressed in Escherichia coli BL21 (DE3) measured after 1 hr by ADP hunter plus assay
HCT-116 = experiment: Antiproliferative activity against human HCT116 cells measured after 72 hrs by CCK8 assay; format: functional, cell-based; conditions: HCT-116, 72 h
How it was run: (§1)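 Cells grown in RPMI 1640 with 10% FBS at 37 °C, 5% CO2; STR-authenticated and mycoplasma-checked. Seeded at 3000-5000 cells/well and left 24 h. Serial compound dilutions added for 72 h, with matched DMSO as control. Viability read by CCK8 kit using the standard protocol. IC50 values derived from at least three parallel experiments.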

A549 = experiment: Antiproliferative activity against human A549 cells measured after 72 hrs by CCK8 assay; format: functional, cell-based; conditions: A549, 72 h; how it was run: as §1
L02 = experiment: Cytotoxicity against human L02 cells measured after 72 hrs by CCK8 assay; format: functional, cell-based; conditions: L02, 72 h; how it was run: as §1
Heat shock protein HSP90 [7] = target: T1, Heat shock protein HSP90; experiment: Binding affinity to recombinant […] HSP90 N-terminal domain (9 to 236 residues) (unknown origin) expressed in Escherichia coli BL21 (DE3) by isothermal calorimetric method
How it was run: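 ITC: 50 µM Hsp90 in the cell and 300 µM compound in the syringe, both in 20 mM Tris-HCl, 150 mM NaCl, pH 7.4. Nineteen injections at 180 s intervals with stirring at 1000 rpm.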

COc1ccc(OC)c(S(=O)(=O)Nc2ccc(Nc3ccnc(N4CCCC4)n3)cc2)c1
inhibition [1]: 41.8%

Cc1cc(C)c(S(=O)(=O)N(CC(=O)O)c2ccc(Nc3ccnc(N4CCN(C)CC4)n3)cc2)c(C)c1
inhibition [1]: 71.1%

Cc1cc(C)c(S(=O)(=O)N(CC(=O)O)c2ccc(Nc3ccnc(NC4CC4)n3)cc2)c(C)c1
inhibition [1]: < 50%

COc1ccc(S(=O)(=O)Nc2ccc(Nc3ccnc(N4CCCC4)n3)cc2)cc1
inhibition [1]: < 20%

Cc1cc(C)c(S(=O)(=O)Nc2ccc(Nc3ccnc(N4CCCC4)n3)cc2)c(C)c1
inhibition [1]: 66%

Cc1cc(C)c(S(=O)(=O)N(CC(=O)O)c2ccc(Nc3ccnc(N4CCCCC4)n3)cc2)c(C)c1
inhibition [1]: 86.2%

COC(=O)CN(c1ccc(Nc2ccnc(N3CCNCC3)n2)cc1)S(=O)(=O)c1c(C)cc(C)cc1C
Kd (Heat shock protein HSP90 [2]): 1.97 µM
Papp [3]: 101 ×10⁻⁶ cm/s
ΔTm (Heat shock protein HSP90 [4]): 3.53 °C
logD [5]: 2.63
IC50 (Heat shock protein HSP90 [6]): > 100 µM
inhibition [1]: 95.5%
IC50 (HCT-116): 6.25 µM
IC50 (A549): 43.3 µM
IC50 (L02): > 50 µM
Kd (Heat shock protein HSP90 [7]): 1.73 µM

Cc1cc(C)c(S(=O)(=O)N(CC#N)c2ccc(Nc3ccnc(N4CCNCC4)n3)cc2)c(C)c1
Papp [3]: 61.5 ×10⁻⁶ cm/s
ΔTm (Heat shock protein HSP90 [4]): 1.1 °C
logD [5]: 2.01
IC50 (Heat shock protein HSP90 [6]): > 100 µM
inhibition [1]: 64.3%

CCNc1nccc(Nc2ccc(N(CC(=O)O)S(=O)(=O)c3c(C)cc(C)cc3C)cc2)n1
inhibition [1]: < 50%

COC(=O)CN(c1ccc(Nc2ccnc(N3CCCCCC3)n2)cc1)S(=O)(=O)c1c(C)cc(C)cc1C
inhibition [1]: < 50%

CCN(CC)c1nccc(Nc2ccc(N(CC(=O)O)S(=O)(=O)c3c(C)cc(C)cc3C)cc2)n1
inhibition [1]: 79.6%

COc1ccc(CN(c2ccc(Nc3ccnc(N4CCCC4)n3)cc2)S(=O)(=O)c2c(C)cc(C)cc2C)cc1
inhibition [1]: < 50%

Cc1cc(C)c(S(=O)(=O)N(CC(N)=O)c2ccc(Nc3ccnc(N4CCCC4)n3)cc2)c(C)c1
inhibition [1]: < 50%

CCC(CC)Nc1nccc(Nc2ccc(N(CC(=O)OC)S(=O)(=O)c3c(C)cc(C)cc3C)cc2)n1
inhibition [1]: < 50%

CCN(CC)c1nccc(Nc2ccc(N(CC(=O)OC)S(=O)(=O)c3c(C)cc(C)cc3C)cc2)n1
inhibition [1]: < 50%

Cc1cc(C)c(S(=O)(=O)N(Cc2ccc(C(C)C)cc2)c2ccc(Nc3ccnc(N4CCCC4)n3)cc2)c(C)c1
inhibition [1]: < 50%

COC(=O)CN(c1ccc(Nc2ccnc(N3CCCC3)n2)cc1)S(=O)(=O)c1c(C)cc(C)cc1C
inhibition [1]: 65.4%

Cc1cc(C)c(S(=O)(=O)N(Cc2nnn[nH]2)c2ccc(Nc3ccnc(N4CCNCC4)n3)cc2)c(C)c1
Kd (Heat shock protein HSP90 [2]): 5.5 µM
Papp [3]: 55.4 ×10⁻⁶ cm/s
ΔTm (Heat shock protein HSP90 [4]): 1.36 °C
IC50 (Heat shock protein HSP90 [6]): > 100 µM
inhibition [1]: 98.6%
IC50 (HCT-116): 5.42 µM
IC50 (A549): 37.9 µM
IC50 (L02): > 50 µM
Kd (Heat shock protein HSP90 [7]): 2.4 µM
